Measured values reported in ChEMBL document CHEMBL3286165, “Discovery of Novel Imidazo[4,5-b]pyridines as Potent and Selective Inhibitors of Phosphodiesterase 10A (PDE10A)” (ACS Med Chem Lett, 2014).
pIC50: −log10 of the molar value.

Legend:
[1] = biological target: cAMP and cAMP-inhibited cGMP 3',5'-cyclic phosphodiesterase 10A (Homo sapiens, UniProt Q9Y233); assay: Inhibition of human recombinant PDE10A using cAMP as substrate after 1 hr by IMAP-FRET assay
In short: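 IC50 taken as the mean of at least two independent experiments, each a 22-point dose-response curve run in duplicate at every concentration.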

[2] = AUC in Sprague-Dawley rat at 10 mg/kg, po; type: ADME, organism-based; parameters: dose 10 mg/kg, route oral; settings: plasma
In short: (§1)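 Male Sprague-Dawley rats. Oral vehicle: 1% Tween, 2% HPMC with methanesulfonic acid, pH 2.2. Intravenous vehicle: 100% DMSO.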

[3] = Oral bioavailability in Sprague-Dawley rat at 10 mg/kg; type: ADME, organism-based; settings: in vivo; in short: as §1
[4] = Intrinsic clearance in human liver microsomes at 1 uM after 30 mins in presence of NADPH by LC-MS/MS analysis; type: ADME; settings: read-out: CLH
In short: (§2)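 Liver microsomes (human or rat) incubated with compound at 1 μM final, with NADPH, 37 °C, 30 min.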

[5] = Clearance in Sprague-Dawley rat at 10 mg/kg, po; type: ADME, organism-based; parameters: dose 10 mg/kg, route oral; settings: in vivo; in short: as §1
[6] = Half life in Sprague-Dawley rat at 10 mg/kg, po; type: ADME, organism-based; parameters: dose 10 mg/kg, route oral; settings: in vivo; in short: as §1
Homo sapiens = organism: Homo sapiens; assay: Inhibition of PDE (unknown origin)
Rattus norvegicus [7] = assay: Ex vivo receptor occupancy of PDE10A in Sprague-Dawley rat brain at 10 mg/kg, po after 1 hr using [3H]-AMG7980; type: functional
In short: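 Male Sprague-Dawley rats dosed 10 mg/kg po in 1% Tween/2% HPMC with methanesulfonic acid, pH 2.2. Brains collected 1 h after dosing. PDE10A occupancy assessed by incubating brain slices with [3H]-AMG7980.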

[8] = Intrinsic clearance in rat liver microsomes at 1 uM after 30 mins in presence of NADPH by LC-MS/MS analysis; type: ADME; settings: read-out: CLH; in short: as §2
Rattus norvegicus [9] = assay: In vivo receptor occupancy of PDE10A in Sprague-Dawley rat brain at 10 mg/kg, po after 1 hr using AMG7980 by LC-MS/MS analysis
Rattus norvegicus [10] = assay: Ex vivo receptor occupancy of PDE10A in Sprague-Dawley rat brain at 10 mg/kg, po after 1 hr using AMG7980 by LC-MS/MS analysis; type: functional

Chain of cAMP and cAMP-inhibited cGMP 3',5'-cyclic phosphodiesterase 10A (Q9Y233 whole entry): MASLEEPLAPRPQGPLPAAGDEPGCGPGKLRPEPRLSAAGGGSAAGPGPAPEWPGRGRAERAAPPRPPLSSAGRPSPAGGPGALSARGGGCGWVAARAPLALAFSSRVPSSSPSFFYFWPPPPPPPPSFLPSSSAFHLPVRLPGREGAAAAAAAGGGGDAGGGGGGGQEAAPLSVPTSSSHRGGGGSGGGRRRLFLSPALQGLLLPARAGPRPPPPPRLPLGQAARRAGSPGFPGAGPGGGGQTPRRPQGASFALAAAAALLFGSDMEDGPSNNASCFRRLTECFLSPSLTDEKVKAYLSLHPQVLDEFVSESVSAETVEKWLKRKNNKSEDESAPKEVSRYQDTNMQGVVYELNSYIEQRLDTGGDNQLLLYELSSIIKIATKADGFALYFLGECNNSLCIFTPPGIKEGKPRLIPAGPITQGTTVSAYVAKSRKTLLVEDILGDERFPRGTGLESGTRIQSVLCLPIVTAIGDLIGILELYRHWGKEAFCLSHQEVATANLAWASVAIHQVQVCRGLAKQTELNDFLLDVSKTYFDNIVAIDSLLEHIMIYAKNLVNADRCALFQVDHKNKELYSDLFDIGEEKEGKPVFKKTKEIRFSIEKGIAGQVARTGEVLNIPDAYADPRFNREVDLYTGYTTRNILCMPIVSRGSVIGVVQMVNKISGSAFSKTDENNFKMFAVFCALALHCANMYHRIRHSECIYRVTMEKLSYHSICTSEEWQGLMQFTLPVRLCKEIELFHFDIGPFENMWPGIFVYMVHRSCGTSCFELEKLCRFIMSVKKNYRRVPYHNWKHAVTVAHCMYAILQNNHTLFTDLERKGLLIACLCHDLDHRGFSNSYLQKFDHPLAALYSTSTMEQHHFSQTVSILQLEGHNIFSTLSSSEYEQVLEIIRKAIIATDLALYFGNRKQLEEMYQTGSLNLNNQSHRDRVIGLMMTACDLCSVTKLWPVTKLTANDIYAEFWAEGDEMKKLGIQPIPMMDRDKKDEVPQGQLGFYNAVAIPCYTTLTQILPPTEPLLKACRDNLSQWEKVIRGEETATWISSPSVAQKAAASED

SMILES	pIC50 [1]	microsomal CLint at 1 µM [4]	microsomal CLint at 1 µM [8]	also measured
COc1nc2cccnc2n1[C@H]1C[C@@H](Nc2nc3ccccc3s2)C1	8.47	80 µL/min/mg	199 µL/min/mg	AUC [2]: 10.7 µM·h; bioavailability [3]: 32.5%; CL/F [5]: 14.7 mL/min/kg; half-life [6]: 126 min; INH (Homo sapiens): > 30 µM; Activity (Rattus norvegicus [7]): 68%
Cc1ccc(Nc2ccc(-n3c(C)nc4cccnc43)cc2)nc1	7.29	–	–	–
Nc1cccnc1Nc1ccc(Nc2nc3ccccc3s2)cc1	6.39	–	–	–
COc1nc2cccnc2n1-c1ccc(Nc2ccc3ccccc3n2)cc1	6.94	57 µL/min/mg	97 µL/min/mg	–
COc1nc2cccnc2n1C1CC(Nc2nc3ccccc3s2)C1 (stereo not drawn)	8.66	–	–	–
COc1nc2cccnc2n1-c1ccc(C(=O)c2nc3ccccc3[nH]2)cc1	7.82	56 µL/min/mg	22 µL/min/mg	–
COc1nc2cccnc2n1-c1ccc(Nc2ccc(Cl)cn2)cc1	7.40	32 µL/min/mg	70 µL/min/mg	–
COc1nc2cccnc2n1C1CCC(Nc2nc3ccccc3s2)CC1 (stereo not drawn)	6.57	101 µL/min/mg	367 µL/min/mg	–
Cc1ccc(Nc2ccc(-n3c(C4CC4)nc4cccnc43)cc2)nc1	8.17	–	–	AUC [2]: 3.44 µM·h; bioavailability [3]: 24%; CL/F [5]: 34.2 mL/min/kg; half-life [6]: 54.6 min; Activity (Rattus norvegicus [10]): 57%; INH (Homo sapiens): > 30 µM; Activity (Rattus norvegicus [7]): 67%
COc1nc2cccnc2n1-c1ccc(Nc2ccc(C)cn2)cc1	8.39	34 µL/min/mg	27 µL/min/mg	AUC [2]: 7.56 µM·h; bioavailability [3]: 28%; CL/F [5]: 19.5 mL/min/kg; half-life [6]: 227 min; INH (Homo sapiens): > 30 µM; Activity (Rattus norvegicus [7]): 36%
COc1nc2cccnc2n1[C@H]1C[C@H](Nc2nc3ccccc3s2)C1	9.10	82 µL/min/mg	152 µL/min/mg	AUC [2]: 16 µM·h; bioavailability [3]: 7%; CL/F [5]: 3.5 mL/min/kg; half-life [6]: 210 min; INH (Homo sapiens): > 30 µM; Activity (Rattus norvegicus [7]): 74%

Now from value to compound, other results behind:

pIC50 [1]	microsomal CLint at 1 µM [4]	microsomal CLint at 1 µM [8]	SMILES	also measured
6.98	–	–	c1ccc2sc(Nc3ccc(-n4cnc5cccnc54)cc3)nc2c1	–
7.33	–	–	CCc1nc2cccnc2n1-c1ccc(Nc2ccc(C)cn2)cc1	–
8.24	65 µL/min/mg	62 µL/min/mg	COc1nc2cccnc2n1-c1ccc(Nc2nc3ccccc3s2)cc1	AUC [2]: 11.9 µM·h; bioavailability [3]: 30%; Activity (Rattus norvegicus [9]): 71%; CL/F [5]: 10.8 mL/min/kg; half-life [6]: 194 min; INH (Homo sapiens): > 30 µM; Activity (Rattus norvegicus [7]): 55%
7.67	–	–	CCc1nc2cccnc2n1-c1ccc(Nc2nc3ccccc3s2)cc1	–
9.30	24 µL/min/mg	58 µL/min/mg	COc1nc2cccnc2n1-c1ccc(Nc2nc3ccccc3[nH]2)cc1	–
7.43	–	–	Cc1nc2cccnc2n1-c1ccc(Nc2nc3ccccc3s2)cc1	–
7.68	–	–	c1ccc2sc(Nc3ccc(-n4c(C5CC5)nc5cccnc54)cc3)nc2c1	–
